Results: ChEMBL document CHEMBL1140794, “Discovery of 3-aryl-3-methyl-1H-quinoline-2,4-diones as a new class of selective 5-HT6 receptor antagonists” (Bioorg Med Chem Lett, 2008)

Columns and labels:
[1] = target: T1, 5-hydroxytryptamine receptor 6 (Homo sapiens, UniProt P50406); assay: Displacement of [3H]LSD from human cloned 5HT6 receptor expressed in HEK293 cells; type: cell-based
[2] = target: D(2) dopamine receptor (Homo sapiens, UniProt P14416); assay: Displacement of [3H]spiperone from human cloned dopamine D2 receptor
D(2) dopamine receptor, sequence (P14416 whole entry): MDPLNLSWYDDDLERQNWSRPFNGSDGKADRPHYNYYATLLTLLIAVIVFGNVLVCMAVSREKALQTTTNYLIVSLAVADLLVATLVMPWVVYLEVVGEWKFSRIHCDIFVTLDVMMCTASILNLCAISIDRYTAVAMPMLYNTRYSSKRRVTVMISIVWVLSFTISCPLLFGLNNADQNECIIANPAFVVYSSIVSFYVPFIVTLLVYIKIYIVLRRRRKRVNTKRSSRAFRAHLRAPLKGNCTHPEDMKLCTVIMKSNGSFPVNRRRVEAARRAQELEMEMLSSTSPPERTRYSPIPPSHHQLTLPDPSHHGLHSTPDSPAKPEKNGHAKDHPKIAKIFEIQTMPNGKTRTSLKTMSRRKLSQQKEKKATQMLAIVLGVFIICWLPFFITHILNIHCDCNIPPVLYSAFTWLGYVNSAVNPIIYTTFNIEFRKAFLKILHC

[3] = target: D(3) dopamine receptor (Homo sapiens, UniProt P35462); assay: Displacement of [3H]spiperone from human cloned dopamine D3 receptor
D(3) dopamine receptor, sequence (P35462 whole entry): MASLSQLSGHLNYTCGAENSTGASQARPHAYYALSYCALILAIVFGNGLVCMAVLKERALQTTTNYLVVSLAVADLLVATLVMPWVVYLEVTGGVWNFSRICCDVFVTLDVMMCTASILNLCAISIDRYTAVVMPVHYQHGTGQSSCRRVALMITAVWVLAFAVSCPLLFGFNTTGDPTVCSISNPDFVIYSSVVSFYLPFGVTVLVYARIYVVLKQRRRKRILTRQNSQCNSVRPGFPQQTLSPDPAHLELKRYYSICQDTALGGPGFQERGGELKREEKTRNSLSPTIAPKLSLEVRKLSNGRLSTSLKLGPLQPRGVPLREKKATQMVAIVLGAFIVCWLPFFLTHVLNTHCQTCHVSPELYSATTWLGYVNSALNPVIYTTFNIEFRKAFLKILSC

[4] = target: 5-hydroxytryptamine receptor 2A (Homo sapiens, UniProt P28223); assay: Displacement of [3H]ketanserin from human cloned 5HT2A receptor
5-hydroxytryptamine receptor 2A, sequence (P28223 whole entry): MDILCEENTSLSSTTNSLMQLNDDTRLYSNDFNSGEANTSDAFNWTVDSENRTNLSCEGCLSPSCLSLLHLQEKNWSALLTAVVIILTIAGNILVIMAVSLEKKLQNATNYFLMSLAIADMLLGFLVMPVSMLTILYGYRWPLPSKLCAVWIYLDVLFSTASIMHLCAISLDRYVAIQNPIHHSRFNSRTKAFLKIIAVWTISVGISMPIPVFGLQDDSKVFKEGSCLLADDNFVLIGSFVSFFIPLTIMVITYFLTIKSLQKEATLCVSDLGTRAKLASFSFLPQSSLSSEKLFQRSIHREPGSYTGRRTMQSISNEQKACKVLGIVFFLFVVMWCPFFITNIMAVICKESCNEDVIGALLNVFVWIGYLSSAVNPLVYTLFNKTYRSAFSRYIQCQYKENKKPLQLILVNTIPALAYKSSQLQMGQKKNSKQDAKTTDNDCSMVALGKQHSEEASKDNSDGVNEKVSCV

[5] = target: T2, 5-hydroxytryptamine receptor 1A (Homo sapiens, UniProt P08908); assay: Displacement of [3H]8-OH-DPAT from human cloned 5HT1A receptor
T2 sequence (P08908 whole entry): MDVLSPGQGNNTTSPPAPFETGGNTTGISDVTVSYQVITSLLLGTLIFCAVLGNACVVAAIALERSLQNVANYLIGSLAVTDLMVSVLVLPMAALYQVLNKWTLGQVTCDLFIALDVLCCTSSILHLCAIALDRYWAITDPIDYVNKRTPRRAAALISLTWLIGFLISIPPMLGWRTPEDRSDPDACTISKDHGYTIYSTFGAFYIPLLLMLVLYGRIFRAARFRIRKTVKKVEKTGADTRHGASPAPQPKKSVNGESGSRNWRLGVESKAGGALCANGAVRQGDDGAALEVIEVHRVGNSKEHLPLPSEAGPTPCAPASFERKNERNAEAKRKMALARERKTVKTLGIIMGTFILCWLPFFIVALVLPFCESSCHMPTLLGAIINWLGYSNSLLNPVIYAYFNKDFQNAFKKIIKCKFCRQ

[6] = target: T3, D(4) dopamine receptor (Homo sapiens, UniProt P21917); assay: Displacement of [3H]spiperone from human cloned dopamine D4 receptor
T3 sequence (P21917 whole entry): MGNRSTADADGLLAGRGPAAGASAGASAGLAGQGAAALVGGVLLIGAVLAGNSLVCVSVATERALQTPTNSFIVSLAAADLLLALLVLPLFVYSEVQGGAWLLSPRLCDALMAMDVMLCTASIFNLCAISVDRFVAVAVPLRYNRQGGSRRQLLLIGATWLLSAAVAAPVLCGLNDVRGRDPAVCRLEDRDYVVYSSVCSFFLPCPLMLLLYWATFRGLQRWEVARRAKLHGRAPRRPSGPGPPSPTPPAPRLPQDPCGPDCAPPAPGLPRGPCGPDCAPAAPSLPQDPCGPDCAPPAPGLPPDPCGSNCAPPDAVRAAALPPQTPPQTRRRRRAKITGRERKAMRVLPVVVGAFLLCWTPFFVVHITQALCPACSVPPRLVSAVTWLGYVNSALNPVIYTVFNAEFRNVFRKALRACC

[7] = target: T4, 5-hydroxytryptamine receptor 2C (Homo sapiens, UniProt P28335); assay: Displacement of [3H]mesulergine from human cloned 5HT2C receptor
T4 sequence (P28335 whole entry): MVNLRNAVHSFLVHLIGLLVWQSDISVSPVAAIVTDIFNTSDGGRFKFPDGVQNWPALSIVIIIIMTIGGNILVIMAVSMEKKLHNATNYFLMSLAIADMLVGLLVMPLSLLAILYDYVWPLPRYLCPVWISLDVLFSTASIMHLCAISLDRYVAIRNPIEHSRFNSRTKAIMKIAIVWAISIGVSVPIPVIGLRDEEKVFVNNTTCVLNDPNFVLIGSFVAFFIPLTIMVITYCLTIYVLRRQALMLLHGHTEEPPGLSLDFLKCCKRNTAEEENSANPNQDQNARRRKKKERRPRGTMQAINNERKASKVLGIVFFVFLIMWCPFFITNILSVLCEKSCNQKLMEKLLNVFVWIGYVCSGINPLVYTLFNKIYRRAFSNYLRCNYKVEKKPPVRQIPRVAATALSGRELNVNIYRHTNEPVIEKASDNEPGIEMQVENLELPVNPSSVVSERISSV

[8] = target: D(1A) dopamine receptor (Homo sapiens, UniProt P21728); assay: Displacement of [3H]SCH-23390 from human cloned dopamine D1 receptor
D(1A) dopamine receptor, sequence (P21728 whole entry): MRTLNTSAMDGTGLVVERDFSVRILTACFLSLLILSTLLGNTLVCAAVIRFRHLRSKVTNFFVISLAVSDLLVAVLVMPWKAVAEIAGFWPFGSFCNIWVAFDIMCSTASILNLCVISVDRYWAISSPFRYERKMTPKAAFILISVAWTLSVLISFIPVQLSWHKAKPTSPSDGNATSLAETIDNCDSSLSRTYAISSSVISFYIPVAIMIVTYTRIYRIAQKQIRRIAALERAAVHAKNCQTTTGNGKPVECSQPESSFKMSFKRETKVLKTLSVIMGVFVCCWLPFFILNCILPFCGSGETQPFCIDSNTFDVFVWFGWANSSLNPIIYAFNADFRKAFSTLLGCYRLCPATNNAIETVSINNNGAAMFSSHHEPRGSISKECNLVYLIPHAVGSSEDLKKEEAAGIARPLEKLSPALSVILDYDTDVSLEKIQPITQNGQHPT

[9] = target: 5-hydroxytryptamine receptor 7 (Homo sapiens, UniProt P34969); assay: Displacement of [3H]LSD from human cloned 5HT7 receptor
5-hydroxytryptamine receptor 7, sequence (P34969 whole entry): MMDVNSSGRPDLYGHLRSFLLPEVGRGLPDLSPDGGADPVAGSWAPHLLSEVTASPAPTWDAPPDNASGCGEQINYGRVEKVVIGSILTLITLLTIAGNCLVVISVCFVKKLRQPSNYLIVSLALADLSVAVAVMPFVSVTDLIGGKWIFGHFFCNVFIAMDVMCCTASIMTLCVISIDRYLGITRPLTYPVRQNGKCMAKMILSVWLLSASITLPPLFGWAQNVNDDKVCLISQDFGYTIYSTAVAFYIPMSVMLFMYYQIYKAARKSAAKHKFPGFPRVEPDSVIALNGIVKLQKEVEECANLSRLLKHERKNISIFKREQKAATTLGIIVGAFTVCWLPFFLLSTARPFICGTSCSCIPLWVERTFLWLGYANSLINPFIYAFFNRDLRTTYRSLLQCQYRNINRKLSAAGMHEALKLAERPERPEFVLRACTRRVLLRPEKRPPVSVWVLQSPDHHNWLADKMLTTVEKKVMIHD

[10] = target: T1, 5-hydroxytryptamine receptor 6; assay: Antagonist activity at human cloned 5HT6 receptor expressed in HeLa cells assessed as inhibition of 5-HT-stimulated cAMP accumulation after 20 mins by enzyme-immunoassay; type: functional, cell-based
How it was run: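 […] and test compounds were added to HBSS (pH 7.4) containing 1 mM MgCl₂, 1 mM CaCl₂ and 1-methyl-3-isobutylxanthine (IBMX) at 100. After 20 min at 37 °C, intracellular cAMP was measured by enzyme immunoassay. Compounds that inhibited 5-HT-stimulated cAMP accumulation were classed as antagonists.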

T1 sequence (P50406 whole entry): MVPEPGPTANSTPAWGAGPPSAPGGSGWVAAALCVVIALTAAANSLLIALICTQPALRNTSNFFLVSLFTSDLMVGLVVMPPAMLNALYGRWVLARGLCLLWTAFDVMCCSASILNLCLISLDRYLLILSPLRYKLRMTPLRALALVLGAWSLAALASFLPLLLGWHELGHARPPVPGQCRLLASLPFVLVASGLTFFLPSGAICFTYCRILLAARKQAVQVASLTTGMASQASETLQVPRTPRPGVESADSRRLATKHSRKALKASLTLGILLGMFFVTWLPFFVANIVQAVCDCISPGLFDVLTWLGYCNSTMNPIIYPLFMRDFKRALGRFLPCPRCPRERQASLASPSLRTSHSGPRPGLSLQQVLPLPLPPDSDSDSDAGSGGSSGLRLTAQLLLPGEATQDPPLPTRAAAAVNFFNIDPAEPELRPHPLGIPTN

## COc1cc(Br)c2c(c1)NC(=O)C(C)(c1ccccc1)C2=O (stereo not drawn)
[1]
  Ki: 73.2 nM

## CN(C)c1cc(Cl)c2c(c1)NC(=O)C(C)(c1ccccc1)C2=O (stereo not drawn)
[1]
  Ki: 715 nM

## CC1(c2ccc(Cl)cc2)C(=O)Nc2cc(Cl)cc(Cl)c2C1=O (stereo not drawn)
[1]
  Ki: 877 nM

## CC1(c2ccccc2)C(=O)Nc2cc(Br)cc(Br)c2C1=O (stereo not drawn)
[1]
  Ki: 197 nM

## CN(C)c1ccc(C2(C)C(=O)Nc3cc(Cl)cc(Cl)c3C2=O)cc1 (stereo not drawn)
[1]
  Ki: 346 nM

## CC1(c2ccc(I)cc2)C(=O)Nc2cc(Cl)cc(Cl)c2C1=O (stereo not drawn)
[1]
  Ki: 952 nM

## CCNc1ccc(C2(C)C(=O)Nc3cc(Cl)cc(Cl)c3C2=O)cc1 (stereo not drawn)
[1]
  Ki: 28.3 nM

## CC1(c2cccc(OCc3ccccc3)c2)C(=O)Nc2cc(Cl)cc(Cl)c2C1=O (stereo not drawn)
[2]
  Ki: > 10 µM
[3]
  Ki: > 10 µM
[4]
  Ki: 720 nM
[5]
  Ki: 0.17 µM
[6]
  Ki: > 10 µM
[7]
  Ki: > 10 µM
[8]
  Ki: 120 nM
[9]
  Ki: 0.6 µM
[1]
  Ki: 82.4 nM

## COc1ccc(C2(C)C(=O)Nc3cc(Cl)cc(Cl)c3C2=O)cc1[N+](=O)[O-] (stereo not drawn)
[1]
  Ki: > 1000 nM

## CC1(c2ccccc2)C(=O)Nc2cc(Cl)c(Cl)cc2C1=O (stereo not drawn)
[1]
  Ki: > 1000 nM

## CC1(c2ccccc2)C(=O)Nc2c(Br)cc(Br)cc2C1=O (stereo not drawn)
[1]
  Ki: > 1000 nM

## COc1ccc(C2(C)C(=O)Nc3cc(Cl)cc(Cl)c3C2=O)cc1 (stereo not drawn)
[1]
  Ki: 147 nM

## CC1(c2ccc(O)c([N+](=O)[O-])c2)C(=O)Nc2cc(Cl)cc(Cl)c2C1=O (stereo not drawn)
[1]
  Ki: > 1000 nM

## CC1(c2ccc(O)cc2)C(=O)Nc2cc(Cl)cc(Cl)c2C1=O (stereo not drawn)
[2]
  Ki: > 10 µM
[3]
  Ki: > 10 µM
[4]
  Ki: > 10000 nM
[5]
  Ki: > 10 µM
[6]
  Ki: > 10 µM
[7]
  Ki: > 10 µM
[8]
  Ki: > 10000 nM
[9]
  Ki: > 10 µM
[1]
  Ki: 12.3 nM
[10]
  IC50: 615 nM

## CC1(c2ccc(N)cc2)C(=O)Nc2cc(Cl)cc(Cl)c2C1=O (stereo not drawn)
[1]
  Ki: 156 nM

## CC1(c2ccc(O)c(Br)c2)C(=O)Nc2cc(Cl)cc(Cl)c2C1=O (stereo not drawn)
[1]
  Ki: 77.5 nM

## COc1ccc([C@]2(C)C(=O)Nc3cc(Cl)cc(Cl)c3C2=O)cc1
[1]
  Ki: 293 nM

## COc1ccc([C@@]2(C)C(=O)Nc3cc(Cl)cc(Cl)c3C2=O)cc1
[1]
  Ki: 893 nM

## CC1(c2ccccc2)C(=O)Nc2ccccc2C1=O (stereo not drawn)
[1]
  Ki: > 1000 nM

## CNc1ccc(C2(C)C(=O)Nc3cc(Cl)cc(Cl)c3C2=O)cc1 (stereo not drawn)
[1]
  Ki: 257 nM

## CCN(CC)c1ccc(C2(C)C(=O)Nc3cc(Cl)cc(Cl)c3C2=O)cc1 (stereo not drawn)
[1]
  Ki: 9.2 nM

## CC1(c2ccc(OCc3ccccc3)c(Br)c2)C(=O)Nc2cc(Cl)cc(Cl)c2C1=O (stereo not drawn)
[1]
  Ki: > 1000 nM

## CC1(c2ccccc2)C(=O)Nc2cc(Cl)ccc2C1=O (stereo not drawn)
[1]
  Ki: > 1000 nM

## COc1cc(Cl)c2c(c1)NC(=O)C(C)(c1ccccc1)C2=O (stereo not drawn)
[1]
  Ki: 345 nM

## CC1(c2ccc(Br)cc2)C(=O)Nc2cc(Cl)cc(Cl)c2C1=O (stereo not drawn)
[1]
  Ki: 304 nM

## CC1(c2cccc(O)c2)C(=O)Nc2cc(Cl)cc(Cl)c2C1=O (stereo not drawn)
[2]
  Ki: > 10 µM
[3]
  Ki: > 10 µM
[4]
  Ki: > 10000 nM
[5]
  Ki: > 10 µM
[6]
  Ki: > 10 µM
[7]
  Ki: > 10 µM
[8]
  Ki: 1810 nM
[9]
  Ki: > 10 µM
[1]
  Ki: 30.1 nM

## CC1(c2ccc([N+](=O)[O-])cc2)C(=O)Nc2cc(Cl)cc(Cl)c2C1=O (stereo not drawn)
[1]
  Ki: > 1000 nM

## COc1cc2c(c(OC)c1)C(=O)C(C)(c1ccccc1)C(=O)N2 (stereo not drawn)
[1]
  Ki: 728 nM

## COc1ccc(NS(=O)(=O)c2sc3ccc(Cl)cc3c2C)cc1N1CCNCC1
[2]
  Ki: 0.46 µM
[4]
  Ki: 1740 nM
[6]
  Ki: 0.13 µM
[7]
  Ki: 0.53 µM
[8]
  Ki: 120 nM

## CNc1cc(NS(=O)(=O)c2ccc(N)cc2)cc(NC)n1
[1]
  Ki: 512 nM

## CC1(c2ccccc2)C(=O)Nc2cc(Cl)cc(Cl)c2C1=O (racemic)
[2]
  Ki: > 10 µM
[3]
  Ki: > 10 µM
[4]
  Ki: > 10000 nM
[5]
  Ki: > 10 µM
[6]
  Ki: > 10 µM
[7]
  Ki: > 10 µM
[8]
  Ki: > 10000 nM
[9]
  Ki: > 10 µM
[1]
  Ki: 54.7 nM
